Measured values as given in ChEMBL document CHEMBL5136962, “Synthesis and immunological evaluation of N-acyl modified Globo H derivatives as anticancer vaccine candidates” (RSC Med Chem, 2021).
Activity calls are given as the source filed them.

Tests used:
[1] = tested on: Mus musculus; assay: (§1) Induction of antigen-specific immunogenicity in pathogen free Balb/c mouse assessed as increase in IgG1 antibody titer production against native Globo H antigen at 2 ug, IM administered 4 times at biweekly interval measured 13 days post third vaccination in presence of 2 ug glycolipid adjuvant C34 by ELISA; assay type: functional, organism-based; conditions: dose 2.0 µg, time 13.0 day
Method in brief: (§2)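 Six female Balb/c mice per group received CRM197 glycoconjugate (2 μg carbohydrate antigen) with C34 adjuvant (2 μg) intramuscularly, four times at two-week intervals. Pooled group sera were tested for IgG subclasses by ELISA on plates coated with the unmodified Globo H–BSA conjugate (G0-BSA).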

[2] = tested on: Mus musculus; assay: as §1, with “modified” for “native”, “14” for “13”, “fourth” for “third”; assay type: functional, organism-based; conditions: dose 2.0 µg, time 14.0 day
[3] = tested on: Globohexaosylceramide; assay: Binding affinity to globo H antigen in human MCF7 cells using mouse sera induced by compound immunization and 14 days post fourth vaccination measured after 30 mins by FITC-conjugated antibody based flow cytometry; assay type: cell-based; conditions: time 14.0 day
Method in brief: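 Immune sera from vaccinated mice were incubated with Globo H-positive MCF-7 human breast cancer cells. Binding of serum antibodies to the cells was measured by flow cytometry.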

[4] = tested on: Mus musculus; assay: as §1, with “14” for “13”, “fourth” for “third”; assay type: functional, organism-based; conditions: dose 2.0 µg, time 14.0 day; method in brief: as §2
[5] = tested on: MCF7; assay: Induction of complement-dependent cytotoxicity against human MCF7 cells assessed as increase in cell lysis using mouse sera induced by compound immunization and 14 days post fourth vaccination measured after 1 hr by LDH release assay; assay type: functional, cell-based; conditions: time 14.0 day
Method in brief: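 Complement-dependent cytotoxicity on MCF-7 cells used pooled sera collected after the 4th vaccination, diluted 1:10. Percent lysis was read by LDH release, with three wells per measurement. Values are mean ± SEM of three independent experiments, compared by one-way ANOVA.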

Measured: Activity

CC(=O)N[C@H]1[C@H](O[C@H]2[C@@H](O)[C@@H](CO)O[C@H](O[C@@H]3[C@H](O)[C@@H](O)[C@H](O[C@H]4[C@H](O)[C@@H](O)[C@H](OCCCCCN)O[C@@H]4CO)O[C@@H]3CO)[C@@H]2O)O[C@H](CO)[C@H](O)[C@@H]1O[C@@H]1O[C@H](CO)[C@H](O)[C@H](O)[C@H]1O[C@@H]1O[C@@H](C)[C@@H](O)[C@@H](O)[C@@H]1O
active: [1] | [2] | [3] | [4]

C[C@@H]1O[C@@H](O[C@H]2[C@H](O[C@H]3[C@@H](O)[C@@H](CO)O[C@@H](O[C@H]4[C@@H](O)[C@@H](CO)O[C@H](O[C@@H]5[C@H](O)[C@@H](O)[C@H](O[C@H]6[C@H](O)[C@@H](O)[C@H](OCCCCCN)O[C@@H]6CO)O[C@@H]5CO)[C@@H]4O)[C@@H]3NC(=O)C(F)(F)F)O[C@H](CO)[C@H](O)[C@@H]2O)[C@@H](O)[C@H](O)[C@@H]1O
active: [1] | [2] | [3] | [4] | [5]

C[C@@H]1O[C@@H](O[C@H]2[C@H](O[C@H]3[C@@H](O)[C@@H](CO)O[C@@H](O[C@H]4[C@@H](O)[C@@H](CO)O[C@H](O[C@@H]5[C@H](O)[C@@H](O)[C@H](O[C@H]6[C@H](O)[C@@H](O)[C@H](OCCCCCN)O[C@@H]6CO)O[C@@H]5CO)[C@@H]4O)[C@@H]3NC(=O)C(F)F)O[C@H](CO)[C@H](O)[C@@H]2O)[C@@H](O)[C@H](O)[C@@H]1O
active: [1] | [2] | [3] | [4] | [5]
